Published values of several laboratories.
Protocols differ between the studies behind these lines.
Observed: cell growth or viability

SMILES | cell line | technique | concentration | time | setting | quantity | result
COc1ccc(COC[C@@](O)(CNCc2ccccc2)[C@@H]2CC[C@@H](C)C[C@H]2OCc2ccc(OC)cc2)cc1 | A2780 | MTT | 10 µM | 72 h |  | inhibition | 98%
COc1nc(NCc2cn(-c3ccc(NC(=O)c4ccc(F)cc4)cc3)nn2)nc(OC)n1 | Caco-2 | MTT |  | 72 h |  | IC50 | 550 nM
C=CC(=O)c1cccnc1Nc1cc(C(F)(F)F)ccc1OCc1ccccc1 | NCI-H28 | CCK-8 |  | 72 h |  | GI50 | 11200 nM
O=C1c2ccccc2C(=O)c2c(Oc3ccc(C(=O)C(Cl)Cl)cc3[N+](=O)[O-])cccc21 | NCI-H1650 | MTT | 2.5 µM |  |  | inhibition | 28.7%
COc1cccc2c1C(=O)c1c(O)c3c(c(O)c1C2=O)C[C@@](O)(C(=O)CO)C[C@@H]3O[C@H]1C[C@H](N)[C@H](O)[C@H](C)O1 | Caco-2 | MTT | 6.25 µg/mL | 48 h | serum-free | viability | 62.1%
COc1nc(NCc2cn(-c3ccc(NC(=O)c4ccc(Br)cc4)cc3)nn2)nc(OC)n1 | Caco-2 | MTT |  | 72 h |  | IC50 | 689 nM
C[C@@H]1CC[C@@H]([C@](C)(O)CNCc2ccccc2)[C@H](OCc2ccccc2)C1 | A2780 | MTT | 10 µM | 72 h |  | inhibition | 91.6%
O=C(c1ccccc1)c1ccc(Oc2ccc(C(=O)C(Cl)Cl)cc2[N+](=O)[O-])cc1 | NCI-H1650 | MTT | 2.5 µM |  |  | inhibition | 96.5%
C=C(COCc1ccc(OC)cc1)[C@@H]1CC[C@@H](C)C[C@H]1OCc1ccc(OC)cc1 | A2780 | MTT | 30 µM | 72 h |  | inhibition | 27.4%
CC(=O)Nc1ccc(Oc2ccc(C(=O)C(Cl)Cl)cc2[N+](=O)[O-])cc1 | NCI-H1650 | MTT | 2.5 µM |  |  | inhibition | 97.6%
C=CC(=O)NC1CCN(c2ncc3ncnc(Nc4ccc(Oc5ccc6c(c5)ncn6C)c(C)c4)c3n2)CC1 | LoVo |  |  |  |  | EC50 | 11.8 nM
COc1nc(NCc2cn(-c3ccc(C(=O)Nc4ccccc4)cc3)nn2)nc(OC)n1 | Caco-2 | MTT |  | 72 h |  | IC50 | 208 nM
CC(=O)OCCCOc1ccc(C(=O)C(Cl)Cl)cc1[N+](=O)[O-] | NCI-H1650 | MTT | 2.5 µM |  |  | inhibition | 39.6%
C=C(F)C(=O)N1CCN(c2nc(OC[C@@H]3CCCN3C)nc3c2CCN(c2cccc4cccc(Cl)c24)C3)C[C@@H]1CC#N | HCC44 | ATP luminescence |  |  |  | IC50 | > 10000 nM
C[C@@H]1CC[C@@H]([C@](C)(O)CNCc2cccc(F)c2)[C@H](OCc2ccccc2)C1 | A2780 | MTT | 30 µM | 72 h |  | inhibition | 98.8%
C=CC(=O)N1CCN(c2nc(=O)n(-c3c(C)ccnc3C(C)C)c3nc(-c4c(O)cccc4F)c(F)cc23)[C@@H](C)C1 | NCI-H2122 | ATP luminescence |  |  |  | IC50 | 90.1 nM
C[C@@H]1CC[C@@H]([C@](O)(CNCc2ccccc2)COCc2ccccc2)[C@H](OCc2ccccc2)C1 | A2780 | MTT | 10 µM | 72 h |  | inhibition | 90.4%
COc1cccc2c1C(=O)c1c(O)c3c(c(O)c1C2=O)C[C@@](O)(C(=O)CO)C[C@@H]3O[C@H]1C[C@H](N)[C@H](O)[C@H](C)O1 | NCI-H1650 | MTT | 2.5 µM |  |  | inhibition | 95.8%
O=C(O)c1cccnc1Nc1cccc(C(F)(F)F)c1 | NCI-H28 | CCK-8 |  | 72 h |  | GI50 | > 40000 nM
CC(=O)c1ccc(Oc2ccc(C(=O)C(Cl)Cl)cc2[N+](=O)[O-])cc1 | NCI-H1650 | MTT | 2.5 µM |  |  | inhibition | 96.4%
C[C@@H]1CC[C@@H]([C@@](O)(CNCc2ccccc2)COCc2ccc(F)cc2)[C@H](OCc2ccc(F)cc2)C1 | A2780 | MTT | 30 µM | 72 h |  | inhibition | 98.5%
N#Cc1ccc(Oc2ccc(C(=O)C(Cl)Cl)cc2[N+](=O)[O-])cc1 | NCI-H1650 | MTT | 2.5 µM |  |  | inhibition | 87.6%
O=C(NO)c1ccc(CNc2nc3cccc(-c4ccc5c(c4)OCO5)n3n2)cc1 | HT-29 | SRB |  |  |  | GI50 | 510 nM
COc1ccccc1CNC[C@@](C)(O)[C@@H]1CC[C@@H](C)C[C@H]1OCc1ccccc1 | A2780 | MTT | 10 µM | 72 h |  | inhibition | 58.5%
O=C1CC[C@@H](COc2ccc(C(=O)C(Cl)Cl)cc2[N+](=O)[O-])N1 | NCI-H1650 | MTT | 2.5 µM |  |  | inhibition | 29.8%
COc1nc(NCc2cn(-c3ccc(NC(=O)c4ccc(C(F)(F)F)cc4)cc3)nn2)nc(OC)n1 | Caco-2 | MTT |  | 72 h |  | IC50 | 566 nM
COc1ccc(COC[C@@](O)(CNCc2ccc(F)cc2)[C@@H]2CC[C@@H](C)C[C@H]2OCc2ccc(OC)cc2)cc1 | A2780 | MTT | 30 µM | 72 h |  | inhibition | 100%
